In ChEMBL document CHEMBL3098000, “Imatinib analogs as potential agents for PET imaging of Bcr-Abl and c-KIT expression at a kinase level” (Bioorg Med Chem, 2014):
Each block holds one compound with its values, some of them ahead of it.

Tests used:
[1] = test system: Intestine; assay: Drug uptake in intestine of mouse xenografted with human U87 cells after 45 mins by PET analysis; format: ADME, U-87MG ATCC; details: in vivo, 0.75 h
[2] = test system: Intestine; assay: Drug uptake in intestine of mouse xenografted with human U87WT cells expressing human wild type c-KIT after 45 mins by PET analysis; format: ADME, tissue-based; details: in vivo, 0.75 h
[3] = test system: Mus musculus; assay: Drug uptake in mouse xenografted with human K562 cells expressing Bcr-Abl after 45 mins by PET analysis; format: ADME, organism-based; details: in vivo, 0.75 h
[4] = target: Bcr/Abl fusion protein (Homo sapiens, UniProt P00519); assay: Inhibition of Bcr-Abl (unknown origin) phosphorylation by spectrophotometric assay; format: protein assay
Sequence of Bcr/Abl fusion protein (P00519 whole entry, the tested form may be a part): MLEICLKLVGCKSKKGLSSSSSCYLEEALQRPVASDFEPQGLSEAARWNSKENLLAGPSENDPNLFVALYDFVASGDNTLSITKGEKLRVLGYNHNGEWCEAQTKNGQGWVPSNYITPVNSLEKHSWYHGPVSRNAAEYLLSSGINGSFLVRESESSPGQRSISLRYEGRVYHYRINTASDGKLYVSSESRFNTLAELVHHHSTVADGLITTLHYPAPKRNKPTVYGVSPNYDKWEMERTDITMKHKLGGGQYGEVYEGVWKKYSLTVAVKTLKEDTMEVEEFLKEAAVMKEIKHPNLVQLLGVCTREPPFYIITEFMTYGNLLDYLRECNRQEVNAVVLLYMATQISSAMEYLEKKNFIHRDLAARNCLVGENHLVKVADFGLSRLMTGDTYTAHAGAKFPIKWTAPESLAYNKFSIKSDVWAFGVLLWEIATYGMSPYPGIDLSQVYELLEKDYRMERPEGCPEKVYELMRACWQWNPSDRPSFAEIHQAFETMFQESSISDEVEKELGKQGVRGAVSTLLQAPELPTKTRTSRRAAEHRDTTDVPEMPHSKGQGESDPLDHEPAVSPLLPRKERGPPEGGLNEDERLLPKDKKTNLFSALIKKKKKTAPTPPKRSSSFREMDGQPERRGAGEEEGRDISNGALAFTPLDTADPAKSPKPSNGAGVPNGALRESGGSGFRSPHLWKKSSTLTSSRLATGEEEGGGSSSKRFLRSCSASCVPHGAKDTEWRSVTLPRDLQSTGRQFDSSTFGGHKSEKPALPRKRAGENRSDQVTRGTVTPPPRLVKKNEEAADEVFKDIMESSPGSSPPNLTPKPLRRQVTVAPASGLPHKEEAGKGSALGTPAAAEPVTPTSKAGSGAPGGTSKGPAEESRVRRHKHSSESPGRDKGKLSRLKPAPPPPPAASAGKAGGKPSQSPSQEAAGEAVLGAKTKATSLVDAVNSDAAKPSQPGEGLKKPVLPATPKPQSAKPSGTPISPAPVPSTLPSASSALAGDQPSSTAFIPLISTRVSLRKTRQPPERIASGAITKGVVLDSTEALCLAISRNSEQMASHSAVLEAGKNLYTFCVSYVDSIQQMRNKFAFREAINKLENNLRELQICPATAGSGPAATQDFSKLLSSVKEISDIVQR
Sequence of Bcr/Abl fusion protein (P11274 whole entry, further chain, the tested form may be a part): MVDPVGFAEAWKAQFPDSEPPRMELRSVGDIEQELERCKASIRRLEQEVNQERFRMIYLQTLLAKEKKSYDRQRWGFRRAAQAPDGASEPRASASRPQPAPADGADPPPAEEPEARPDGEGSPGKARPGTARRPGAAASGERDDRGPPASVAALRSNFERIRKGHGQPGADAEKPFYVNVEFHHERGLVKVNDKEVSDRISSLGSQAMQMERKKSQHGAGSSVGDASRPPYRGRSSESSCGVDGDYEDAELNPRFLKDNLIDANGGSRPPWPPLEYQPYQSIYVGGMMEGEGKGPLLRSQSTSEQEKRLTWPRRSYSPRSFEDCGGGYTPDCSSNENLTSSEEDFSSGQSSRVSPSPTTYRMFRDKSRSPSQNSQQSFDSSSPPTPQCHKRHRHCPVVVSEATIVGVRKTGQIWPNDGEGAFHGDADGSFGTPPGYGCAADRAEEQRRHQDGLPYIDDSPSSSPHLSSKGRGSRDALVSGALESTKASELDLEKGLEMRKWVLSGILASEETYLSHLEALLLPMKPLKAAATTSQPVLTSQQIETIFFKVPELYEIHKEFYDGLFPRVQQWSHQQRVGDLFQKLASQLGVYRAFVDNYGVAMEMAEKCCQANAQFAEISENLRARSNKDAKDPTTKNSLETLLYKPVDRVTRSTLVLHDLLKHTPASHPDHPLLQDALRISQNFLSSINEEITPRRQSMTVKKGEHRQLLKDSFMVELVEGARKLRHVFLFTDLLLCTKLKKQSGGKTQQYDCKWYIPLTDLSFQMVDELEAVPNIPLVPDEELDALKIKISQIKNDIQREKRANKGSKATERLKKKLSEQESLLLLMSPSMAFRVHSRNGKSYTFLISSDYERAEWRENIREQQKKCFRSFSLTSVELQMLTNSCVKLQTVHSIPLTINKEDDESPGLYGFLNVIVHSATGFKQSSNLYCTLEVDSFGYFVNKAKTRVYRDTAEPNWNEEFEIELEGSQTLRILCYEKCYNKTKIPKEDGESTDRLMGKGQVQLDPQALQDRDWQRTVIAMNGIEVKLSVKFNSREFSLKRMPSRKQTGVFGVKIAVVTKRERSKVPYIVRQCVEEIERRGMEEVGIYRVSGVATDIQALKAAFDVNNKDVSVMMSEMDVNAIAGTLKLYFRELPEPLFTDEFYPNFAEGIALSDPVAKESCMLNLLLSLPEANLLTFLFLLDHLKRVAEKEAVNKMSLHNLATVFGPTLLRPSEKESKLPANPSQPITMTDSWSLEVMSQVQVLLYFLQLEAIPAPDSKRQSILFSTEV

[5] = test system: Intestine; assay: Drug uptake in intestine of mouse xenografted with human U87 cells at 100 uCi, iv after 60 to 120 mins by PET analysis; format: ADME, organism-based, U-87MG ATCC; details: in vivo
Outline: (§1)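 Nude mice carried K562, U87 or U87WT tumor cells injected in Matrigel (200 μl) into the dorsal shoulder areas. [18F]STI-571, labeled by nucleophilic substitution, was given at 100 μCi/mouse i.v. MicroPET imaging was done at 30, 60 and 90 min, with images also shown at 60 and 120 min. Some mice were sacrificed at 60 or 90 min for tissue sampling and autoradiography.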

[6] = test system: Intestine; assay: Drug uptake in intestine of mouse xenografted with human U87WT cells expressing human wild type c-KIT at 100 uCi, iv after 60 to 120 mins by PET analysis; format: ADME, organism-based; details: in vivo; outline: as §1
[7] = test system: Intestine; assay: Drug uptake in intestine of mouse xenografted with human K562 cells expressing Bcr-Abl at 100 uCi, iv after 60 to 120 mins by PET analysis; format: ADME, organism-based; details: in vivo; outline: as §1
[8] = test system: Liver; assay: Drug uptake in liver of mouse xenografted with human U87 cells at 100 uCi, iv after 60 to 120 mins by PET analysis; format: ADME, organism-based, U-87MG ATCC; details: in vivo; outline: as §1
[9] = test system: Liver; assay: Drug uptake in liver of mouse xenografted with human U87WT cells expressing human wild type c-KIT at 100 uCi, iv after 60 to 120 mins by PET analysis; format: ADME, organism-based; details: in vivo; outline: as §1
[10] = test system: Liver; assay: Drug uptake in liver of mouse xenografted with human K562 cells expressing Bcr-Abl at 100 uCi, iv after 60 to 120 mins by PET analysis; format: ADME, organism-based; details: in vivo; outline: as §1
[11] = test system: Tumour; assay: Drug uptake in tumor of mouse xenografted with human U87 cells at 100 uCi, iv after 60 to 120 mins by PET analysis; format: ADME, organism-based, Neoplasm, U-87MG ATCC; details: in vivo; outline: as §1
[12] = test system: Tumour; assay: Drug uptake in tumor of mouse xenografted with human U87WT cells expressing human wild type c-KIT at 100 uCi, iv after 60 to 120 mins by PET analysis; format: ADME, organism-based, Neoplasm; details: in vivo; outline: as §1
[13] = Drug uptake in mouse digestive tract xenografted with human U87 cells at 100 uCi, iv after 15 to 120 mins by PET analysis; format: ADME, organism-based, U-87MG ATCC; details: in vivo; outline: as §1
[14] = Drug uptake in mouse digestive tract xenografted with human U87WT cells expressing human wild type c-KIT at 100 uCi, iv after 15 to 120 mins by PET analysis; format: ADME, organism-based; details: in vivo; outline: as §1
[15] = Drug uptake in mouse digestive tract xenografted with human K562 cells expressing Bcr-Abl at 100 uCi, iv after 15 to 120 mins by PET analysis; format: ADME, organism-based; details: in vivo; outline: as §1
[16] = test system: Tumour; assay: Drug uptake in tumor of mouse xenografted with human K562 cells expressing Bcr-Abl at 100 uCi, iv after 60 to 120 mins by PET analysis; format: ADME, organism-based, Neoplasm; details: in vivo; outline: as §1
[17] = Drug uptake in mouse right shoulder xenografted with human U87 cells at 100 uCi, iv after 15 to 120 mins by PET analysis; format: ADME, organism-based, U-87MG ATCC; details: in vivo, in the assay text read “U87WT cells” for “U87 cells”; outline: as §1
[18] = Drug uptake in mouse right shoulder xenografted with human U87WT cells expressing human wild type c-KIT at 100 uCi, iv after 15 to 120 mins by PET analysis; format: ADME, organism-based; details: in vivo; outline: as §1
[19] = Drug uptake in mouse right shoulder xenografted with human K562 cells expressing Bcr-Abl at 100 uCi, iv after 15 to 120 mins by PET analysis; format: ADME, organism-based; details: in vivo; outline: as §1
[20] = Drug uptake in human U87WT cells expressing human wild type c-KIT after 1 to 2 hrs; format: ADME, cell-based
Outline: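 Cells were incubated with [18F]STI-571, and tracer accumulation and washout were measured at 1 and 2 h. U87WT cells were made by retroviral transduction of U87 cells with wild-type human c-KIT receptor. Specificity was tested by blocking with excess unlabelled STI-571.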

[21] = test system: K562; assay: Drug uptake in human K562 cells expressing Bcr-Abl incubated for 1 to 2 hrs measured after drug washout; format: ADME, cell-based
[22] = test system: K562; assay: Drug uptake in human K562 cells expressing Bcr-Abl after 1 to 2 hrs; format: ADME, cell-based
[23] = test system: K562; assay: Drug uptake in human K562 cells expressing Bcr-Abl after 30 to 210 mins in presence of unlabelled STI-571; format: ADME, cell-based
[24] = test system: K562; assay: Drug uptake in human K562 cells expressing Bcr-Abl after 30 mins; format: ADME, cell-based; details: k562, 0.5 h
[25] = Drug uptake in human wild-type U87 cells incubated for 1 to 2 hrs measured after drug washout

IC50 [4]: 1380 nM
SMILES: Cc1ccc(NC(=O)c2ccc(CN3CCN(CCF)CC3)cc2)cc1Nc1nccc(-c2cccnc2)n1

Drug uptake [5]: Active
Drug uptake [6]: Active
Drug uptake [7]: Active
Drug uptake [8]: Active
Drug uptake [9]: Active
Drug uptake [10]: Active
Drug uptake [11]: Active
Drug uptake [12]: Active
Drug uptake [13]: Active
Drug uptake [14]: Active
Drug uptake [15]: Active
Drug uptake [16]: Active
Drug uptake [17]: Active
Drug uptake [18]: Active
Drug uptake [19]: Active
Drug uptake [20]: Not Active
Drug uptake [21]: Active
Drug uptake [22]: Active
Drug uptake [23]: Not Active
Drug uptake [24]: Active
Drug uptake [25]: Not Active
SMILES: Cc1ccc(NC(=O)c2ccc(CN3CCN(CC[18F])CC3)cc2)cc1Nc1nccc(-c2cccnc2)n1

The remaining lines, values behind:

SMILES: OC[C@H]1O[C@@H](O)[C@H]([18F])[C@@H](O)[C@@H]1O [FLUDEOXYGLUCOSE-F18]
Drug uptake [1]: Active
Drug uptake [2]: Active
Drug uptake [3]: Active

SMILES: Cc1ccc(NC(=O)c2ccc(CN3CCN(CCO)CC3)cc2)cc1Nc1nccc(-c2cccnc2)n1
IC50 [4]: 7080 nM

SMILES: Cc1ccc(NC(=O)c2ccc(CN3CCN(Cc4ccc(I)cc4)CC3)cc2)cc1Nc1nccc(-c2cccnc2)n1
IC50 [4]: 739 nM
